The values below come from ChEMBL document CHEMBL3792341, “Substituted quinazolinones as kinase inhibitors endowed with anti-fibrotic properties” (Eur J Med Chem, 2016).

Data set [1] in a line: Cytotoxicity against human HSC cells assessed as cell viability at 1 uM after 72 hrs by MTT assay. It counts as cell-based. The method, boiled down:
(§1)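 MTT viability in primary human HSCs or ISEMFs seeded at 2 × 10³ cells/well. Cells were exposed to compound for 72 h, then to MTT 0.50 mg/ml for 4 h. Viability is expressed as % of the respective untreated cells. Triplicate per isolated cell batch.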
On the technique in general: Formazan colour is commonly taken as a measure of viable cells.

Data set [2] concerns the target Serine/threonine-protein kinase mTOR (Homo sapiens) (UniProt P42345). The data set is described as follows: Inhibition of human mTOR using PHAS-1 as substrate at 1 uM measured after 20 mins at 30 degC by liquid scintillation counting method in presence of [gamma-32P]-ATP.
A short description of data set [3]: Cytotoxicity against healthy human ISEMF assessed as cell viability at 1 uM after 72 hrs by MTT assay. An outline of the steps: as §1
The species named for data set [4] is Homo sapiens. The data set is described as follows: Antiproliferative activity against VEGF induced healthy human ISEMF at 1 uM after 72 hrs by carboxyfluorescein diacetate succinimidyl ester dye-based FACS flow cytometric method. It counts as functional. The method, boiled down: (§2)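 Primary human HSCs (from collagenase/pronase digests of non-pathological liver, Percoll gradient) or ISEMFs (from collagenase-digested gut biopsies, CD90-checked) were CFSE-loaded for 10 min at 37 °C in PBS with 0.1% BSA. Loading was quenched with 5 volumes of ice-cold medium. After 16 h, cells were washed and given compound plus 1 ng/ml VEGF for 72 h. Read-out was dye partitioning by flow cytometry, as % CFSE-positive cells. Duplicate per cell batch; mean ± SE.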

Data set [5] concerns the target Proto-oncogene tyrosine-protein kinase Src (Homo sapiens) (UniProt P12931). The data set is described as follows: Inhibition of human Src using myelin basic protein as substrate at 1 uM measured after 20 mins at 30 degC by liquid scintillation counting method in presence of [gamma-32P]-ATP.
For data set [6], the target named is T1, MAP kinase p38 (Homo sapiens) (UniProt O15264+Q15759+Q16539+P53778). Put plainly: Inhibition of p38 MAPK phosphorylation in crohn's disease patient isolated ISEMF at 1 uM after 4 hrs by western blotting analysis. An outline of the steps:
(§3)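 Primary human cells were treated with compound for 4 h. Lysates were made in RIPA buffer with phosphatase and protease inhibitors and cleared by centrifugation. Proteins were run on 10% SDS-PAGE and blotted to nitrocellulose. Blots were probed for phospho-p38 MAPK with an HRP secondary and ECL detection, then reprobed for total p38 MAPK as loading control. Duplicate experiments.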
Background: In western blotting, separated proteins are transferred to a membrane and probed.

The nature of data set [7]: Reduction of COL1A1 mRNA expression in crohn's disease patient isolated ISEMF at 1 uM by RT-PCR analysis. It counts as functional. The settings on record: Homo sapiens. The method, boiled down:
(§4)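 HSCs or ISEMFs were treated with compound for 24 h. Total RNA was extracted and DNase I-treated, then used for quantitative PCR of the target transcript. Values were normalized to 18S rRNA and relative change was calculated by the ΔΔCT method. Triplicate per isolated cell batch.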

Data set [8] is described as follows: Reduction of COL1A1 mRNA expression in healthy human ISEMF at 1 uM by RT-PCR analysis. It counts as functional. The method, boiled down: as §4
Data set [9] in a line: Cytotoxicity against crohn's disease patient isolated ISEMF assessed as cell viability at 1 uM after 72 hrs by MTT assay. The settings on record: human. An outline of the steps:
as §1

A further data set deals with HSC. The data set is described as follows: Antiproliferative activity against VEGF induced human HSC cells at 1 uM after 72 hrs by carboxyfluorescein diacetate succinimidyl ester dye-based FACS flow cytometric method. It counts as functional, cell-based. An outline of the steps: as §2
(In general: Flow cytometry measures light scatter and fluorescence of single cells or particles in a stream.)

In data set [10] the target is Platelet-derived growth factor receptor beta (Homo sapiens) (UniProt P09619). Put plainly: Inhibition of human PDGFR-beta at 1 uM measured after 20 mins at 30 degC by liquid scintillation counting method in presence of [gamma-32P]-ATP.
The target in data set [11] is Fibroblast growth factor receptor 1 (Homo sapiens) (UniProt P11362). Put plainly: Inhibition of human FGFR1 using myelin basic protein as substrate at 1 uM measured after 20 mins at 30 degC by liquid scintillation counting method in presence of [gamma-32P]-ATP.
For data set [12], the target named is Tyrosine-protein kinase ABL1 (Homo sapiens) (UniProt P00519). The data set is described as follows: Inhibition of human Abl1 using myelin basic protein as substrate at 1 uM measured after 20 mins at 30 degC by liquid scintillation counting method in presence of [gamma-32P]-ATP.
The species entered for data set [13] is Homo sapiens. Put plainly: Inhibition of human PI3K using phosphatidylinositol 4,5-diphosphate as substrate at 1 uM measured after 20 mins at 30 degC by liquid scintillation counting method in presence of [gamma-32P]-ATP.
Data set [14] is filed under the species Homo sapiens. Put plainly: Antiproliferative activity against VEGF induced crohn's disease patient isolated ISEMF at 1 uM after 72 hrs by carboxyfluorescein diacetate succinimidyl ester dye-based FACS flow cytometric method. The class given is functional. An outline of the steps:
as §2

The target in data set [15] is T1, MAP kinase p38 (Homo sapiens). Put plainly: Inhibition of p38 MAPK phosphorylation in human HSC cells at 1 uM after 4 hrs by western blotting analysis. It counts as cell-based. The method, boiled down:
as §3

Data set [16] can be described thus: Reduction of COL1A1 mRNA expression in healthy human HSC cells at 1 uM by RT-PCR analysis. It counts as functional, cell-based. An outline of the steps:
as §4

Data set [17] deals with Vascular endothelial growth factor receptor 2 (Homo sapiens) (UniProt P35968). Put plainly: Inhibition of human KDR using […] as substrate at 1 uM measured after 20 mins at 30 degC by liquid scintillation counting method in presence of [gamma-32P]-ATP.
Data set [18] can be described thus: Reduction of FN1 mRNA expression in human HSC cells at 1 uM by RT-PCR analysis. It counts as functional, cell-based. The method, boiled down: as §4
Data set [19] is described as follows: Reduction of FN1 mRNA expression in healthy human ISEMF at 1 uM by RT-PCR analysis. The class given is functional. The method, boiled down: as §4
A short description of data set [20]: Reduction of FN1 mRNA expression in crohn's disease patient isolated ISEMF at 1 uM by RT-PCR analysis. The settings on record: Homo sapiens. It counts as functional. An outline of the steps: as §4
A short description of data set [21]: Reduction of TIMP1 mRNA expression in human HSC cells at 1 uM by RT-PCR analysis. The class given is functional, cell-based. An outline of the steps: as §4
Data set [22] can be described thus: Reduction of TIMP1 mRNA expression in healthy human ISEMF at 1 uM by RT-PCR analysis. The class given is functional. The method, boiled down:
as §4

Data set [23] in a line: Reduction of TIMP1 mRNA expression in crohn's disease patient isolated ISEMF at 1 uM by RT-PCR analysis. It counts as functional. The settings on record: Homo sapiens. The method, boiled down:
as §4

Calls of active or inactive are those of the source. No cut-off for these calls is given here.

Sequence of Vascular endothelial growth factor receptor 2 (Homo sapiens) (P35968 whole entry): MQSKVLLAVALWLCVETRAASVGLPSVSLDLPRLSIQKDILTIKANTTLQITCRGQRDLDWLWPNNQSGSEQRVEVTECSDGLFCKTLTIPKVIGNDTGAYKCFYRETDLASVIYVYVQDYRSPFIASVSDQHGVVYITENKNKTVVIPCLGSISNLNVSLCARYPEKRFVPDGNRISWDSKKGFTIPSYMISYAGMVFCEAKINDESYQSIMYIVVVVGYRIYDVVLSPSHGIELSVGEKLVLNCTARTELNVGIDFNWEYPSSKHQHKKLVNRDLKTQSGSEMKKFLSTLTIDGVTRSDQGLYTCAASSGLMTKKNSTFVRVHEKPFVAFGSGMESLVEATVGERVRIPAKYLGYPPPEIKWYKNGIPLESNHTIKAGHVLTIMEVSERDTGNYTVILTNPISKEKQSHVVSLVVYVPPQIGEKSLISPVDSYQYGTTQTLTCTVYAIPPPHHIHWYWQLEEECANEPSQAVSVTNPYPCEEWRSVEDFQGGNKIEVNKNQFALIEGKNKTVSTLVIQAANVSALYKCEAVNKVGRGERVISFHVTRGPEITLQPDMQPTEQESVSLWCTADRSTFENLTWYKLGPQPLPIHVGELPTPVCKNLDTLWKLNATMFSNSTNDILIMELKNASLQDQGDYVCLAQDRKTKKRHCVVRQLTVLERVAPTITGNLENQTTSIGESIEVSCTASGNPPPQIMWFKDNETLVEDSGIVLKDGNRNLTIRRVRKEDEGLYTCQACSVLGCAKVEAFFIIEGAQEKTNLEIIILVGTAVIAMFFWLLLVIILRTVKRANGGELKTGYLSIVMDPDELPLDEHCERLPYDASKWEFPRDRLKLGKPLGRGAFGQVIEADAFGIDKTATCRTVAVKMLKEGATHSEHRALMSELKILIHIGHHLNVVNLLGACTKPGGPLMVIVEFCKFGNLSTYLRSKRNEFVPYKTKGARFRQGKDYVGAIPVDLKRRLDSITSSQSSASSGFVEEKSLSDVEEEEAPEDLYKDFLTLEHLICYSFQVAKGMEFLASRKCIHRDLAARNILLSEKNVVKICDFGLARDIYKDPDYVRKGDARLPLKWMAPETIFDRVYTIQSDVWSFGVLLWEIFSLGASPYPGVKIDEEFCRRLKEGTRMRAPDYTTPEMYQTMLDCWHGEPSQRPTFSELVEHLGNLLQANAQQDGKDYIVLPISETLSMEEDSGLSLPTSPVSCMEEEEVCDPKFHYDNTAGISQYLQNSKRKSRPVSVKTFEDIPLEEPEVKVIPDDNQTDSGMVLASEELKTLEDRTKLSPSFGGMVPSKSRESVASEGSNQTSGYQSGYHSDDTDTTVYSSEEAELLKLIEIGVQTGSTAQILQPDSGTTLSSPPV
Sequence of Tyrosine-protein kinase ABL1 (Homo sapiens) (P00519 whole entry): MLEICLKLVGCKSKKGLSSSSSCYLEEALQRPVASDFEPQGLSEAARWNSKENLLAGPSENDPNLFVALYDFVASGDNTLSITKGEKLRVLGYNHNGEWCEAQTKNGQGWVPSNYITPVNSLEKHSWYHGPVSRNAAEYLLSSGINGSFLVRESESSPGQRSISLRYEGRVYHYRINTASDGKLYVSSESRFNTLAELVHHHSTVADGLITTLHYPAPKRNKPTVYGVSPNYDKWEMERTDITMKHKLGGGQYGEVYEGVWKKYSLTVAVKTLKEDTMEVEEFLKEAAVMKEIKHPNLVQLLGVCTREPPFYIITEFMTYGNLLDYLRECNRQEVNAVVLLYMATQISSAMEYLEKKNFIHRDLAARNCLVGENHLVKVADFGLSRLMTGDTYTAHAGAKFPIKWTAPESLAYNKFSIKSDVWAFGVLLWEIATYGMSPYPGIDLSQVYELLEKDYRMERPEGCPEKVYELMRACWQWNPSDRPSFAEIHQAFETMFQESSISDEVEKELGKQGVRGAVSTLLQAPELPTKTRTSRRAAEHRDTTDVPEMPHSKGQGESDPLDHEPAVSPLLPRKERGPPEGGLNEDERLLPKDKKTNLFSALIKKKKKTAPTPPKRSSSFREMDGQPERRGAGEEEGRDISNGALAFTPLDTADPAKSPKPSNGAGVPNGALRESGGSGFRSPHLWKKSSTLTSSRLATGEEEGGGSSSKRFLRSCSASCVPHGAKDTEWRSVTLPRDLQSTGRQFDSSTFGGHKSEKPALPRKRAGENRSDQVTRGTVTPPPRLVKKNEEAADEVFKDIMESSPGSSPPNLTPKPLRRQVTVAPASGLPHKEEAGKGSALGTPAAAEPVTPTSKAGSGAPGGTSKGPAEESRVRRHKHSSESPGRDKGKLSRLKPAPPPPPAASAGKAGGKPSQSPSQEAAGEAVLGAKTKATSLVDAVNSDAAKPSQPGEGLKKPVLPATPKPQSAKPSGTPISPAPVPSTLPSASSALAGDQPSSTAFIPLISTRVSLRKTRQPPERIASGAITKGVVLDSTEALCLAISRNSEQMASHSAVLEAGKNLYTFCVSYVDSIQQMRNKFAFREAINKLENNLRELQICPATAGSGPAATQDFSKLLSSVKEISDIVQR
Sequence of Platelet-derived growth factor receptor beta (Homo sapiens) (P09619 whole entry): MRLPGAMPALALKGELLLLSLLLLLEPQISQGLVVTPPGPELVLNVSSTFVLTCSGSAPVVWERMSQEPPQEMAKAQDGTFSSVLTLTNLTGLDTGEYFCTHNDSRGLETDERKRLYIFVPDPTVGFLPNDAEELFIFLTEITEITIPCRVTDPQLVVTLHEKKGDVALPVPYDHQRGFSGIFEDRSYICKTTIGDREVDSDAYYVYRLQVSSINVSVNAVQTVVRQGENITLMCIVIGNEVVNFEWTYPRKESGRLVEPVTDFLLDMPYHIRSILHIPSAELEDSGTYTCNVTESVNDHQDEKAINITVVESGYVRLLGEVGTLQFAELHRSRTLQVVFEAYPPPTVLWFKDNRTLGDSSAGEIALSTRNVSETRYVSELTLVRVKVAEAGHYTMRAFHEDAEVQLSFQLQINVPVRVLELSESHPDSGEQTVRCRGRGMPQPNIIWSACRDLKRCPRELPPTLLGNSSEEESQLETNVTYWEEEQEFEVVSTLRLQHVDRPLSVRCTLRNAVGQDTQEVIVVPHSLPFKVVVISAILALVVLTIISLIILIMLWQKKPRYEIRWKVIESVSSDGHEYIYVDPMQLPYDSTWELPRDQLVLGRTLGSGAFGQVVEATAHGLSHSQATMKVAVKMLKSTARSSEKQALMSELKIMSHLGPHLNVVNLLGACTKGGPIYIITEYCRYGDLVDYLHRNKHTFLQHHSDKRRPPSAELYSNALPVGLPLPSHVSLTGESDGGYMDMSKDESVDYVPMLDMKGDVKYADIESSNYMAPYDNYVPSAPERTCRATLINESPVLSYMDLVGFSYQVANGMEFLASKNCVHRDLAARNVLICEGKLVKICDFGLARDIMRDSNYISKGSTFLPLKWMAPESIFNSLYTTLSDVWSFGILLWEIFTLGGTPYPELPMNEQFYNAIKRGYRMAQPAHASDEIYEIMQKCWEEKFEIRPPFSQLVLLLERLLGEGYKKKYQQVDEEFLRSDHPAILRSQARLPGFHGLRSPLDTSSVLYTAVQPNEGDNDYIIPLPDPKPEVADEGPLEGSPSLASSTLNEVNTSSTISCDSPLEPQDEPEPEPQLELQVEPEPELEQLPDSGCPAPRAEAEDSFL
Sequence of Proto-oncogene tyrosine-protein kinase Src (Homo sapiens) (P12931 2-536 limits assumed): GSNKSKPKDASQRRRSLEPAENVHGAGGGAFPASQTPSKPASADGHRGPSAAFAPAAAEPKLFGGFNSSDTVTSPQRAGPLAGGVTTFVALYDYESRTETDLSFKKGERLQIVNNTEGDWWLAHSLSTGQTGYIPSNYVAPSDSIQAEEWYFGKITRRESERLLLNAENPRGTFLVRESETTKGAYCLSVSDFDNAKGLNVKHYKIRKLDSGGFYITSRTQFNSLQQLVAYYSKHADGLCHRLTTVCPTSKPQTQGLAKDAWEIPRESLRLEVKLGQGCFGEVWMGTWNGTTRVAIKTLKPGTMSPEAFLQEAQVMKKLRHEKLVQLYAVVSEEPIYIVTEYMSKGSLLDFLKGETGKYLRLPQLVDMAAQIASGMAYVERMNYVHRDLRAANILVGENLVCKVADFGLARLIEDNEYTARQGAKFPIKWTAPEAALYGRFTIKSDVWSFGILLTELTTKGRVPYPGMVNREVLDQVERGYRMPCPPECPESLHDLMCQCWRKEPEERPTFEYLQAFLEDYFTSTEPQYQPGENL
Sequence of Fibroblast growth factor receptor 1 (Homo sapiens) (P11362 22-822 limits assumed): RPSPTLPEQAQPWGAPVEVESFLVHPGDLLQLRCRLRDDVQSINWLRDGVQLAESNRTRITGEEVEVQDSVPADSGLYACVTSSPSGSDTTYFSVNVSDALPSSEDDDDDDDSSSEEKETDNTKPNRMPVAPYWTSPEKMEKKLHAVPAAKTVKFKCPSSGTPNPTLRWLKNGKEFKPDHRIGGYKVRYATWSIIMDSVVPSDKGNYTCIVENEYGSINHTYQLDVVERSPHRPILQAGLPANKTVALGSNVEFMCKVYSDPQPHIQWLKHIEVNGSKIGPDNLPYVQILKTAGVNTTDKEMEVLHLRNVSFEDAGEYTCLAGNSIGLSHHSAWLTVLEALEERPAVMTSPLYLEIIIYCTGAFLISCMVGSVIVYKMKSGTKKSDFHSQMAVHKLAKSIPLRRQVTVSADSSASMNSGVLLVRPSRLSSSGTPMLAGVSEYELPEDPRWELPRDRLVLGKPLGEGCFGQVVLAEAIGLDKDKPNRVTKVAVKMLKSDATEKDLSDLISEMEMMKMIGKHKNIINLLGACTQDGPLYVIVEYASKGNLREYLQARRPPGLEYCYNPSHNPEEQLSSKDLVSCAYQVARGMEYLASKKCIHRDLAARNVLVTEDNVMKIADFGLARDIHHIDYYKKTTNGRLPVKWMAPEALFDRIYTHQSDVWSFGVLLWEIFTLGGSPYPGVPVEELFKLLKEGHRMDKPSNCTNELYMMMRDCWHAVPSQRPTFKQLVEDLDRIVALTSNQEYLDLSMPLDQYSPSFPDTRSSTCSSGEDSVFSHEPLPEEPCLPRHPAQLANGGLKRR

A word on the inhibition: it is how much of the control response was suppressed. Take `COc1cc2ncn(CC(O)c3ccc(Br)cc3)c(=O)c2cc1OC` (stereo unspecified): the Activity entry in data set [1], in data set [3] and in [9] was “Non-toxic” in each case. Further, the inhibition in [2] was 33%; in [5], 0%; in data set [10] it was 0%; in data set [11], 8%; in data set [12], 0%; in the data set filed under Homo sapiens [13], 5%. The inhibition in [17] is 44%. Moreover, the outcome (in the data set listed under Homo sapiens [4]; in data set [7]; in data set [8]; with HSC; in the data set listed under Homo sapiens [14]; in [16]) was Active. Further, the inhibition result in data set [6] and in data set [15] was “Active” throughout.
On to `O=c1c2cc3c(cc2ncn1Cc1ccc(Br)cc1)OCO3`, for which the Activity entry in data set [1], in data set [3] and in data set [9] was “Non-toxic” throughout. Moreover, the inhibition in data set [2] worked out at 17%; in [5] it was 0%; in data set [10], 45%; in [11] it was 1%; in data set [12] it was 0%; in the data set listed under Homo sapiens [13], 7%. Further, in data set [17], the inhibition was found to be 27%. Further, the outcome in data set [18], in [19], in data set [20], in [21], in [22] and in data set [7] was inactive. For the same molecule, the result in [8], in data set [23] and in [16] was inactive. Also, the outcome in the data set filed under Homo sapiens [4], in the data set on HSC and in the data set listed under Homo sapiens [14] was Active.
In the case of `O=C(Cn1cnc2cc3c(cc2c1=O)OCCO3)c1cccc(Br)c1`, the Activity entry in data set [1], in [3] and in [9] was “Non-toxic” in each case. Further, the inhibition in data set [2] was 2%; in [5], 0%; in [10], 4%; in [11], 18%; in data set [12] it was 0%; in the data set filed under Homo sapiens [13], 35%. For the same molecule, the inhibition in data set [17] was 36%. Besides, the inhibition result in data set [6] and in data set [15] was “Active” in each case. For the same molecule, the outcome in data set [7], in [8] and in data set [16] was Active.
Take `COc1cc2ncn(Cc3cccnc3Br)c(=O)c2cc1OC`: the Activity result in data set [1], in data set [3] and in data set [9] was “Non-toxic” in each case. The inhibition in data set [2] amounted to 30%; in data set [5] it was 3%; in [10] it was 37%; in data set [11] it was 13%; in [12], 0%; in the data set listed under Homo sapiens [13] it was 25%. The inhibition in data set [17] was found to be 24%. The result (in data set [18]; in the data set listed under Homo sapiens [4]; in data set [20]; in data set [21]; with HSC; in data set [23]) was Active. Moreover, the result in the data set listed under Homo sapiens [14] was Active. The result in [19] and in data set [22] was inactive. In addition, the inhibition entry in data set [6] and in [15] was “Active” each time.
